Our source for the IC50 and Ki values is ChEMBL document CHEMBL2046328, “Structure-based design of rhodanine-based acylsulfonamide derivatives as antagonists of the anti-apoptotic Bcl-2 protein” (Bioorg Med Chem, 2012).

Assay [1] in a line: Antiproliferative activity against mouse B16/F10 cells after 48 hrs by MTT assay. Conditions: B16-F10, 48 h. It is filed as functional, cell-based. The essentials:
(§1)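 Cells were seeded at 7×10^3 per well and grown 24 h, then exposed to compounds for 48 h. MTT was added for 6 h, followed by 10% SDS in 0.01 N HCl for 4 h at 37 °C, and absorbance was read at 570 nm. Survival is expressed relative to untreated cells. IC50 came from 6-well replicates in at least two independent experiments.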
For orientation: Tetrazolium dyes change colour on reduction, which living cells bring about.

Assay [2] has as its system HepG2. In words: Antiproliferative activity against human HepG2 cells after 48 hrs by MTT assay. Conditions: HepG2, 48 h. It is filed as functional, cell-based. A digest of the protocol:
as §1

The subject of assay [3] is PC-3. Description: Antiproliferative activity against human PC3 cells after 48 hrs by MTT assay. The conditions noted are these: PC-3, 48 h. It is filed as functional, cell-based. The essentials: as §1
A short description of assay [4]: Inhibition of FAM-Bak-BH3 binding to human N-terminal His6-tagged Bcl2 isoform 2 after 4 hrs by fluorescence polarization assay. On the technique in general: Polarisation of emitted light reports the rotation of a fluorescent probe.

Usually IC50 stands for the concentration that gives 50% inhibition. Read a low IC50 as inhibition by little substance. The Ki is a measure of affinity in units of concentration, obtained from inhibition or displacement. Lower therefore signals a stronger hold on the target.

Structures are written as SMILES. ≈ marks a conversion by molar mass, not a printed value.

Turning to `Cc1ccc(S(=O)(=O)NC(=O)[C@H](CC(C)C)NC2=NC(=O)/C(=C/c3cccc(Cl)c3)S2)cc1`, the figures for the IC50 in assay [1], in assay [2] and in assay [3] were 13.4 µg/mL (≈ 26.4 µM), 16.5 µg/mL (≈ 32.6 µM) and 16.8 µg/mL (≈ 33.1 µM), respectively.
For `Cc1ccc(S(=O)(=O)NC(=O)[C@H](Cc2ccccc2)NC2=NC(=O)/C(=C/c3ccccc3Cl)S2)cc1`, the IC50 in assay [1] is 12.2 µg/mL (≈ 22.6 µM); in assay [2], 21 µg/mL (≈ 38.9 µM); in assay [3], 16 µg/mL (≈ 29.6 µM). Affinity in assay [4] was put at a Ki of 20 nM.
Turning to `Cc1cc2c(C(C)C)c(O)c(O)c(C=O)c2c(O)c1-c1c(C)cc2c(C(C)C)c(O)c(O)c(C=O)c2c1O` [GOSSYPOL], the IC50 was determined as 5.56 µg/mL (≈ 10.7 µM) in assay [1], 10.2 µg/mL (≈ 19.6 µM) in assay [2] and 6.71 µg/mL (≈ 12.9 µM) in assay [3]. Moreover, the inhibition constant Ki in assay [4] was 334 nM.
Consider `Cc1ccc(S(=O)(=O)NC(=O)[C@H](CC(C)C)NC2=NC(=O)/C(=C/c3ccccc3Cl)S2)cc1`, for which the IC50 was found to be 8.52 µg/mL (≈ 16.8 µM) in assay [1], 13.3 µg/mL (≈ 26.4 µM) in assay [2] and 15.6 µg/mL (≈ 30.8 µM) in assay [3].
For `Cc1ccc(S(=O)(=O)NC(=O)[C@H](Cc2ccccc2)NC2=NC(=O)/C(=C/c3ccc(-c4ccccc4)cc3)S2)cc1`, the IC50 in assay [1] was 12.5 µg/mL (≈ 21.6 µM); in assay [2] it was 16.6 µg/mL (≈ 28.5 µM); in assay [3], 16.4 µg/mL (≈ 28.1 µM). In assay [4], this compound returned a Ki of 310 nM.
For `COc1ccc(/C=C2\SC(N[C@H](C(=O)NS(=O)(=O)c3ccc(C)cc3)C(C)C)=NC2=O)cc1`, the half-maximal inhibitory concentration (IC50) in assay [1] was found to be 11.6 µg/mL (≈ 23.8 µM); in assay [2], 12.8 µg/mL (≈ 26.2 µM); in assay [3], 20.3 µg/mL (≈ 41.6 µM). The same compound registered a Ki in assay [4] of 672 nM.
For `COc1ccccc1/C=C1\SC(N[C@H](C(=O)NS(=O)(=O)c2ccc(C)cc2)C(C)C)=NC1=O`, the concentration for half-maximal inhibition (IC50) is 13.5 µg/mL (≈ 27.7 µM) in assay [1], 20.2 µg/mL (≈ 41.4 µM) in assay [2] and 15 µg/mL (≈ 30.8 µM) in assay [3].
Regarding `Cc1ccc(S(=O)(=O)NC(=O)[C@H](CC(C)C)NC2=NC(=O)/C(=C/c3ccccc3F)S2)cc1`, the half-maximal inhibitory concentration (IC50) in assay [1] was determined as 11.3 µg/mL (≈ 23.1 µM); in assay [2], 16.4 µg/mL (≈ 33.6 µM); in assay [3] it was 15.3 µg/mL (≈ 31.3 µM).
For `Cc1ccc(S(=O)(=O)NC(=O)[C@@H](NC2=NC(=O)/C(=C/c3ccccc3Cl)S2)C(C)C)cc1`, the half-inhibitory concentration (IC50) is 8.8 µg/mL (≈ 17.9 µM) in assay [1], 21.2 µg/mL (≈ 43.2 µM) in assay [2] and 11.9 µg/mL (≈ 24.1 µM) in assay [3]. This compound also had a Ki in assay [4] of 25 nM.
Regarding `Cc1ccc(S(=O)(=O)NC(=O)[C@@H](NC2=NC(=O)/C(=C/c3ccccc3)S2)C(C)C)cc1`, the IC50 came out at 7.46 µg/mL (≈ 16.3 µM) in assay [1], 18.2 µg/mL (≈ 39.8 µM) in assay [2] and 11.9 µg/mL (≈ 26 µM) in assay [3]. In assay [4], this compound came in with an inhibition constant Ki of 3010 nM.
On to `Cc1ccc(S(=O)(=O)NC(=O)[C@H](Cc2ccccc2)NC2=NC(=O)/C(=C/c3ccccc3F)S2)cc1`, for which the 50% inhibitory concentration (IC50) was 11.9 µg/mL (≈ 22.7 µM) in assay [1], 18.7 µg/mL (≈ 35.8 µM) in assay [2] and 22.1 µg/mL (≈ 42.1 µM) in assay [3].
